Assay results from ChEMBL document CHEMBL4376883, “Discovery and Optimization of Small Molecules Targeting the Protein-Protein Interaction of Heat Shock Protein 90 (Hsp90) and Cell Division Cycle 37 as Orally Active Inhibitors for the Treatment of Colorectal Cancer” (J Med Chem, 2020).
Each block holds one compound with its values, some of them ahead of it. The source made the active and inactive calls. The rule behind the calls is not given here.

Key:
[1] = biological target: T1, Heat shock protein HSP 90-beta/Hsp90 co-chaperone Cdc37 (Homo sapiens) (UniProt P08238+Q16543); assay: Inhibition of HSP90-CDC37 protein-protein interaction in human HCT116 cells up to 1 uM measured after 12 hrs by coimmunoprecipitation-based Western blot assay; assay type: cell-based
Outline: (§1)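 HCT116 cells grown to ~90% confluence in 10 cm dishes, exposed to compound or DMSO for 12 h, then washed with ice-cold PBS and lysed in RIPA buffer (50 mM Tris, 150 mM NaCl, 1% NP-40, protease inhibitors, pH 7.4) for 1 h on ice. Hsp90 was immunoprecipitated with protein A/G magnetic beads over 3 h. Western blots probed Hsp90, Cdc37 and CDK4.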

[2] = biological target: T2, Heat shock protein HSP90 (Homo sapiens, UniProt P07900+P08238); assay: Inhibition of recombinant full-length HSP90 ATPase activity N-terminal domain (9 to 236 residues) (unknown origin) expressed in Escherichia coli BL21 (DE3) measured after 1 hr by ADP hunter plus assay
[3] = biological target: T1, Heat shock protein HSP 90-beta/Hsp90 co-chaperone Cdc37 (Homo sapiens); assay: Inhibition of His-tagged HSP90/GST-tagged Cdc37 (unknown origin) protein-protein interaction at 100 uM measured after 1 hr by HTRF assay relative to control; assay type: protein-complex assay
Outline: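 His-Hsp90 and GST-Cdc37 were premixed at a final 80 nM in PBS with 200 mM KF, pH 7.4. Compound was added and the mix incubated 1 h at 37 °C, then read by HTRF. Inhibition rate was taken at 100 μM compound.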

[4] = tested on: Heat shock protein HSP 90-alpha (Homo sapiens), P07900 [R46A]; assay: Binding affinity to recombinant […] HSP90 R46A mutant N-terminal domain (9 to 236 residues) (unknown origin) expressed in Escherichia coli BL21 (DE3) at 200 uM by NMR spectra analysis
[5] = biological target: T1, Heat shock protein HSP 90-beta/Hsp90 co-chaperone Cdc37 (Homo sapiens); assay: Inhibition of HSP90-CDC37 protein-protein interaction in human HCT116 cells measured after 12 hrs by coimmunoprecipitation-based Western blot assay; assay type: cell-based; outline: as §1
[6] = tested on: Mus musculus; assay: In vivo inhibition of HSP90-CDC37 protein-protein interaction in human HCT116 cells xenografted BALB/c mouse assessed as reduction in CDK4 level at 40 to 80 mg/kg, po administered once daily for 21 days measured post-last dose by immunohistochemical analysis; assay type: functional, organism-based
Outline: (§2)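 Tumours from the 21-day daily oral xenograft study (40 or 80 mg/kg) were formalin-fixed and cut into 4 µm paraffin sections. Peroxidase quenched with 3% H₂O₂; antigen retrieval by boiling in 10 mM citrate, pH 6.0. Blocked with 3% BSA; anti-CDK4 at 4 °C overnight; secondary 20 min at 37 °C. DAB detection, haematoxylin counterstain, viewed at 200×.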

[7] = biological target: T2, Heat shock protein HSP90; assay: Binding affinity to recombinant […] HSP90 N-terminal domain (9 to 236 residues) (unknown origin) expressed in Escherichia coli BL21 (DE3) assessed as change in melting temperature by SYPRO dye based thermal shift assay
Outline: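 Hsp90 N-terminal domain (10 µM) mixed with compound at 200, 100, 50 or 10 µM in 1× PBS, pH 8.0, with 6× SYPRO Orange. Heated from room temperature to 99 °C at 1 °C/min; fluorescence read at 492 nm excitation and 610 nm emission.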

[8] = biological target: T2, Heat shock protein HSP90; assay: Binding affinity to HSP90 in human HCT116 cells assessed as change in melting temperature measured after 12 hrs by CETSA; assay type: cell-based
Outline: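 HCT116 cells near 90% confluence were treated 12 h with 20 µM compound or DMSO, then washed and resuspended in PBS. Aliquots heated 3 min at 37–75 °C, freeze-thawed three times in liquid nitrogen and centrifuged. Hsp90 detected by Western blot with β-actin reference; Tm taken from band grey levels. Three independent experiments.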

[9] = tested on: Heat shock protein HSP 90-alpha (Homo sapiens), P07900 [Q133A]; assay: Binding affinity to recombinant […] HSP90 Q133A mutant N-terminal domain (9 to 236 residues) (unknown origin) expressed in Escherichia coli BL21 (DE3) at 200 uM by NMR spectra analysis
[10] = tested on: HCT-116; assay: Antitumor activity against human HCT116 cells xenografted in po dosed BALB/c mouse assessed as tumor growth inhibition administered once daily for 21 days; assay type: functional, organism-based
Outline: (§3)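 1×10^7 HCT116 cells mixed 3:1 with Matrigel were injected into the flanks of 6-week-old BALB/c nude mice, which were randomised into groups. Dosing started at mean tumour volume 125 mm³: daily oral gavage for 21 days in 0.9% saline with 5% DMSO at 40 or 80 mg/kg. Tumour volume measured daily by calipers (length×width²/2); n = 6. Tumours fixed in 4% formaldehyde, paraffin-embedded, 4 µm H&E sections.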

[11] = tested on: HCT-116; assay: Antitumor activity against human HCT116 cells xenografted in BALB/c mouse assessed as reduction in tumor cells at 40 to 80 mg/kg, po administered once daily for 21 days measured post-last dose by H and E staining-based imaging analysis; assay type: functional, organism-based; outline: as §3
[12] = biological target: T2, Heat shock protein HSP90; assay: Binding affinity to recombinant […] HSP90 N-terminal domain (9 to 236 residues) (unknown origin) expressed in Escherichia coli BL21 (DE3) at 100 uM by STD NMR spectra analysis
Outline: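 STD NMR: 100 µM compound with 5 µM Hsp90 in 20 mM sodium phosphate, 150 mM NaCl, 5% DMSO, pH 7.4. Three independent experiments.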

[13] = biological target: T1, Heat shock protein HSP 90-beta/Hsp90 co-chaperone Cdc37 (Homo sapiens); assay: Inhibition of HSP90-CDC37 protein-protein interaction in human HCT116 cells assessed as reduction in CDK4 expression up to 10 uM measured after 12 hrs by coimmunoprecipitation-based Western blot assay; assay type: cell-based; outline: as §1
[14] = tested on: Heat shock protein HSP 90-alpha (Homo sapiens), P07900 [E47A]; assay: Binding affinity to recombinant […] HSP90 E47A mutant N-terminal domain (9 to 236 residues) (unknown origin) expressed in Escherichia coli BL21 (DE3) at 200 uM by NMR spectra analysis
[15] = biological target: T2, Heat shock protein HSP90; assay: Binding affinity to recombinant […] HSP90 N-terminal domain (9 to 236 residues) (unknown origin) expressed in Escherichia coli BL21 (DE3) at 200 uM by NMR spectra analysis
[16] = Toxicity in human HCT116 cells xenografted BALB/c mouse assessed as body weight loss at 40 to 80 mg/kg, po administered once daily for 21 days measured at 3 days interval during compound dosing; assay type: organism-based; details: in vivo
Outline: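 BALB/c nude mice (6 weeks old) carried flank HCT116 xenografts (1×10^7 cells with Matrigel, 3:1). Dosing started at mean tumor volume 125 mm³: oral 40 or 80 mg/kg daily for 21 days, vehicle 0.9% saline with 5% DMSO. Body weight was recorded every 3 days; n = 6.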

[17] = Toxicity in human HCT116 cells xenografted BALB/c mouse assessed as effect on heart at 40 to 80 mg/kg, po administered once daily for 21 days measured post-last dose by H and E staining-based imaging analysis; assay type: organism-based; details: in vivo, 504 h
Outline: (§4)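 Same xenograft model in BALB/c nude mice with oral daily dosing at 40 or 80 mg/kg in 5% DMSO/saline for 21 days. After sacrifice, organs were fixed in 4% formaldehyde, paraffin-embedded, sectioned at 4 μm and H&E-stained for light-microscopy imaging.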

[18] = Toxicity in human HCT116 cells xenografted BALB/c mouse assessed as effect on spleen at 40 to 80 mg/kg, po administered once daily for 21 days measured post-last dose by H and E staining-based imaging analysis; assay type: organism-based; details: in vivo, 504 h; outline: as §4
[19] = Toxicity in human HCT116 cells xenografted BALB/c mouse assessed as effect on lung at 40 to 80 mg/kg, po administered once daily for 21 days measured post-last dose by H and E staining-based imaging analysis; assay type: organism-based; details: in vivo, 504 h; outline: as §4
[20] = Toxicity in human HCT116 cells xenografted BALB/c mouse assessed as effect on liver at 40 to 80 mg/kg, po administered once daily for 21 days measured post-last dose by H and E staining-based imaging analysis; assay type: organism-based; details: in vivo, 504 h; outline: as §4
[21] = Toxicity in human HCT116 cells xenografted BALB/c mouse assessed as effect on kidney at 40 to 80 mg/kg, po administered once daily for 21 days measured post-last dose by H and E staining-based imaging analysis; assay type: organism-based; details: in vivo, 504 h; outline: as §4
[22] = biological target: Heat shock protein HSP 90-alpha (Homo sapiens, UniProt P07900); assay: Binding affinity to recombinant human full-length HSP90alpha by surface plasmon resonance analysis
[23] = tested on: HCT-116; assay: Antitumor activity against human HCT116 cells xenografted in BALB/c mouse assessed as reduction in tumor cells at 40 mg/kg, po administered once daily for 21 days measured post-last dose by H and E staining-based imaging analysis; assay type: functional, organism-based; outline: as §3
[24] = tested on: Mus musculus; assay: In vivo inhibition of HSP90-CDC37 protein-protein interaction in human HCT116 cells xenografted BALB/c mouse assessed as reduction in CDK4 level at 40 mg/kg, po administered once daily for 21 days measured post-last dose by immunohistochemical analysis; assay type: functional, organism-based; outline: as §2
[25] = tested on: HCT-116; assay: Antitumor activity against human HCT116 cells xenografted in BALB/c mouse assessed as reduction in tumor cells at 80 mg/kg, po administered once daily for 21 days measured post-last dose by H and E staining-based imaging analysis; assay type: functional, organism-based; outline: as §3
[26] = tested on: Mus musculus; assay: In vivo inhibition of HSP90-CDC37 protein-protein interaction in human HCT116 cells xenografted BALB/c mouse assessed as reduction in CDK4 level at 80 mg/kg, po administered once daily for 21 days measured post-last dose by immunohistochemical analysis; assay type: functional, organism-based; outline: as §2
[27] = biological target: T2, Heat shock protein HSP90; assay: Binding affinity to recombinant full-length 15N-labelled HSP90 N-terminal domain (9 to 236 residues) (unknown origin) expressed in Escherichia coli BL21 (DE3) at 250 to 500 uM by 15N 1H HSQC spectra analysis
[28] = tested on: HCT-116; assay: Antitumor activity against human HCT116 cells xenografted in BALB/c mouse assessed as tumor growth inhibition at 40 mg/kg, po administered once daily for 21 days; assay type: functional, organism-based; outline: as §3

- inhibition [1]: inactive
- IC50 [2]: 0.15 µM
SMILES: CC(C)c1cc(C(=O)N2Cc3ccc(CN4CCN(C)CC4)cc3C2)c(O)cc1O [ONALESPIB]

SMILES: Cc1cc(C)c(S(=O)(=O)N(CC(=O)O)c2ccc(Nc3ccnc(N4CCNCC4)n3)cc2)c(C)c1
- inhibition [3]: 97.4%
- Activity [4]: Active
- inhibition [5]: Dose-dependent effect
- inhibition [6]: Active
- ΔTm [7]: 4.75 °C
- ΔTm [8]: 6.39 °C
- Activity [9]: Active
- TGI [10]: Dose-dependent effect
- Activity [11]: Active
- Activity [12]: Active
- inhibition [13]: Active
- Activity [14]: inactive
- Activity [15]: Active

SMILES: Cc1cc(C)c(S(=O)(=O)N(CC(=O)O)c2ccc(Nc3ccnc(N4CCNCC4)n3)cc2)c(C)c1.Cl
- Activity [16]: Non-Toxic
- Activity [17]: Non-Toxic
- Activity [18]: Non-Toxic
- Activity [19]: Non-Toxic
- Activity [20]: Non-Toxic
- Activity [21]: Non-Toxic

- Kd [22]: 4.98 µM
SMILES: Cc1cc(C)n(-c2nc(NN)nc(Nc3ccc(Cl)c(C(F)(F)F)c3)n2)n1

SMILES: Cc1cc(C)c(S(=O)(=O)N(CC(=O)O)c2ccc(Nc3ccnc(N4CCCC4)n3)cc2)c(C)c1.[Cl-].[Na+]
- Activity [16]: Non-Toxic
- Activity [17]: Non-Toxic
- Activity [18]: Non-Toxic
- Activity [19]: Non-Toxic
- Activity [20]: Non-Toxic
- Activity [21]: Non-Toxic

SMILES: Cc1cc(C)c(S(=O)(=O)N(CC(=O)O)c2ccc(Nc3ccnc(N4CCCC4)n3)cc2)c(C)c1
- inhibition [3]: 72.6%
- Activity [23]: inactive
- inhibition [24]: inactive
- ΔTm [7]: 2.13 °C
- Activity [25]: Active
- inhibition [26]: Active
- Activity [27]: Active
- TGI [28]: inactive
- Activity [12]: Active
- Activity [15]: Active
